Measured values taken from paper PMC6944734 (Alzheimer's & Dementia : Translational Research & Clinical …, 2019).

Test system: primary mouse neuronal cultures
Assay: Synaptic recordings
Assay type: cell-based
Details: compared with the control
How it was run: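 Primary neurons from E18 mouse embryos plated at 10 K per well on coverslips. At DIV 11–13, sister coverslips from the same pups were treated 24 or 72 h before recording with DMSO (n = 4), γ-secretase inhibitor DAPT (n = 5) or test compound (n = 4), and all recorded the same day. Spontaneous miniature events analysed for frequency, interevent interval, amplitude and decay. Access resistance 2–14 MΩ.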

SMILES: C[C@H](NC(=O)Cc1cc(F)cc(F)c1)C(=O)N[C@H](C(=O)OC(C)(C)C)c1ccccc1 [difluorphenacetyl-alanyl phenylglycine t-butyl ester]
- Single quantum (amplitudes below 20 pA) and multiquantal (~35–45 pA) releases: significantly more
